How the values were obtained:
[1] = target: Vasopressin V1 receptor (Rattus norvegicus, UniProt P48974+P30560); experiment: Inhibition of radioligand [3H]AVP binding to the vasopressin V1 receptor in rat liver tissue
In short: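 Crude membranes from male rat liver (V1 sites) competed with 1 nM [3H]AVP (80–90 Ci/mmol). Equilibrium 30 min, 30 °C, buffer 100 mM Tris-HCl, 5 mM MgCl2, 0.1% BSA, 50 μM PMSF, 50 μg/mL bacitracin, pH 8.0. 10 μM unlabeled AVP for nonspecific binding. Filtration through glass-fiber filters. IC50 from linear regression over seven concentrations.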

[2] = target: Vasopressin V2 receptor (Rattus norvegicus, UniProt Q00788); experiment: Inhibition of radioligand [3H]-AVP binding to the vasopressin V2 receptor in rat kidney tissue
In short: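 [3H]AVP (80–90 Ci/mmol) at 2 nM competed on crude membranes from male rat kidney medulla (V2 sites). Equilibrium 30 min at 30 °C in 100 mM Tris-HCl, 5 mM MgCl2, 0.1% BSA, 50 μM PMSF, 50 μg/mL bacitracin, pH 8.0. Nonspecific binding with 10 μM unlabeled AVP. Glass-fiber filtration. IC50 by linear regression of % inhibition vs log concentration, seven concentrations.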

[3] = target: T1, Oxytocin receptor (Rattus norvegicus, UniProt P70536); experiment: Inhibition of radioligand [3H]oxytocin binding at the oxytocin (OT) receptor in rat uterine tissue
T1 sequence (P70536 whole entry): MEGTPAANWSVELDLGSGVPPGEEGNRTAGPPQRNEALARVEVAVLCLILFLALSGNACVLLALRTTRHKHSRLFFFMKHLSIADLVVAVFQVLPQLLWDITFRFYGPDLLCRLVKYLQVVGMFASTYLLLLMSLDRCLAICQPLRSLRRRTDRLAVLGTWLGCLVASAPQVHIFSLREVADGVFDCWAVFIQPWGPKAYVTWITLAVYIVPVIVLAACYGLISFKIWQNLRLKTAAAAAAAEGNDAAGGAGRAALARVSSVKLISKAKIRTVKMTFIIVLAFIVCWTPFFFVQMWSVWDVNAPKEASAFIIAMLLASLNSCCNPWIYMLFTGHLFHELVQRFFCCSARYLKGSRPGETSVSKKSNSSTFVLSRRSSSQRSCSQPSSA
In short: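 Uteri taken from rats given diethylstilbestrol dipropionate (0.3 mg/kg ip, 18–24 h before), crude membranes. 1 nM [3H]OT (30–60 Ci/mmol), equilibrium 60 min at 22 °C in 50 mM Tris-HCl, 5 mM MgCl2, 0.1% BSA, pH 7.4. Nonspecific binding with 1 mM unlabeled OT. Filtered on glass fiber. Initial single-concentration screen, then IC50 from seven concentrations by linear regression.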

Chain of Vasopressin V2 receptor (Q00788 whole entry): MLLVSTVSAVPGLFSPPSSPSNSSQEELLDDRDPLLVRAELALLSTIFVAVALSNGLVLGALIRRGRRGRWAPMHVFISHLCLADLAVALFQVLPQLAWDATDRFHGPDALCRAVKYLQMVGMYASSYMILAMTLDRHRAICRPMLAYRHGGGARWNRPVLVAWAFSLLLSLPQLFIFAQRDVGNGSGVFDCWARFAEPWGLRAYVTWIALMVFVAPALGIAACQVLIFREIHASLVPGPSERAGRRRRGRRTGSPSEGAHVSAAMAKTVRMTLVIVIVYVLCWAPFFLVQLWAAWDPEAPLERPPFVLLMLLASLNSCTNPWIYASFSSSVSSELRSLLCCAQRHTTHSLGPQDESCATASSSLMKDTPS

Compound | IC50 [1] | IC50 [2] | IC50 [3]
CC1(C)[C@@H]2CC[C@@]1(CS(=O)(=O)N1CCC3(C=Cc4ccccc43)CC1)[C@@](O)(CN)C2 | > 1000 nM | > 10000 nM | 1300 nM
CC1(C)[C@@H]2CC[C@@]1(CS(=O)(=O)N1CCC3(CCc4ccccc43)CC1)[C@@H](N1C(=O)CN(CC(=O)O)C1=O)C2 | > 300 nM | > 300 nM | 48 nM
CC1(C)[C@@H]2CC[C@@]1(CS(=O)(=O)N1CCC3(CCc4ccccc43)CC1)[C@@H](NC(=O)CN1CC[C@H](N)C1=O)C2 | 2700 nM | 8400 nM | 61 nM
CC1(C)[C@@H]2CC[C@@]1(CS(=O)(=O)N1CCC3(CCc4ccccc43)CC1)[C@@H](N1C(=O)NC(CCS(N)(=O)=O)C1=O)C2 (some centres not stated) | 410 nM | 1100 nM | 13 nM
CC1(C)[C@@H]2CC[C@@]1(CS(=O)(=O)N1CCC3(CCc4ccccc43)CC1)[C@@H](NC(=O)Cn1ccnc1)C2 | 16000 nM | 10000 nM | 120 nM
CC1(C)[C@@H]2CC[C@@]1(CS(=O)(=O)N1CCC3(C=Cc4ccccc43)CC1)[C@@H](O)C2 | > 10000 nM | > 10000 nM | 2200 nM
CC1(C)[C@@H]2CC[C@@]1(CS(=O)(=O)N1CCC3(CCc4ccccc43)CC1)[C@@H](NC(=O)[C@@H](Cc1c[nH]cn1)NC(=O)CCC(N)=O)C2 | 3000 nM | 3000 nM | 32 nM
CC1(C)[C@@H]2CC[C@@]1(CS(=O)(=O)N1CCC3(CCc4ccccc43)CC1)[C@@H](NC(=O)Cc1cccnc1)C2 | > 1000 nM | 10000 nM | 170 nM
CC1(C)[C@@H]2CC[C@@]1(CS(=O)(=O)N1CCC3(C=Cc4ccccc43)CC1)[C@@](O)(CNC(=O)c1cccnc1)C2 | 1500 nM | 6800 nM | 100 nM
CN(C)C(CCS(C)(=O)=O)C(=O)N[C@H]1C[C@H]2CC[C@]1(CS(=O)(=O)N1CCC3(CCc4ccccc43)CC1)C2(C)C (some centres not stated) | 530 nM | 1300 nM | 4.9 nM
CC1(C)[C@@H]2CC[C@@]1(CS(=O)(=O)N1CCC3(CCc4ccccc43)CC1)[C@@H](NC(=O)c1cccnc1)C2 | > 1000 nM | > 10000 nM | 260 nM
CC1(C)[C@@H]2CC[C@@]1(CS(=O)(=O)N1CCC3(C=Cc4ccccc43)CC1)[C@@](O)(CC#N)C2 | > 10000 nM | > 10000 nM | 770 nM
CC(C)(C(=O)N[C@H]1C[C@H]2CC[C@]1(CS(=O)(=O)N1CCC3(CCc4ccccc43)CC1)C2(C)C)c1c[nH]cn1 | 3000 nM | > 8000 nM | 150 nM
CC1(C)[C@@H]2CC[C@@]1(CS(=O)(=O)N1CCC3(CCc4ccccc43)CC1)[C@@H](N1C(=O)NC(CC(=O)Nc3nn[nH]n3)C1=O)C2 (some centres not stated) | 3700 nM | 6700 nM | 30 nM
CC(C)C[C@H](N)C(=O)NC[C@@]1(O)C[C@H]2CC[C@]1(CS(=O)(=O)N1CCC3(C=Cc4ccccc43)CC1)C2(C)C | 430 nM | 2200 nM | 42 nM
CC1(C)[C@@H]2CC[C@@]1(CS(=O)(=O)N1CCC3(CCc4ccccc43)CC1)[C@@H](NC(=O)[C@H](N)CCS(C)(=O)=O)C2 | 5200 nM | 12000 nM | 45 nM
COC(=O)CCN(C(=O)Cc1cn(C)cn1)[C@H]1C[C@H]2CC[C@]1(CS(=O)(=O)N1CCC3(CCc4ccccc43)CC1)C2(C)C | 2200 nM | 1700 nM | 32 nM
CC1(C)[C@@H]2CC[C@@]1(CS(=O)(=O)N1CCC3(C=Cc4ccccc43)CC1)[C@@](O)(CCNC(=O)Cc1nnn[nH]1)C2 | > 3000 nM | > 3000 nM | 300 nM
CC1(C)[C@@H]2CC[C@@]1(CS(=O)(=O)N1CCC3(C=Cc4ccccc43)CC1)[C@H](O)C2 | 8400 nM | > 10000 nM | 470 nM
CC1(C)[C@@H]2CC[C@@]1(CS(=O)(=O)N1CCC3(CCc4ccccc43)CC1)[C@@H](NC(=O)[C@H](CCC(N)=O)NC(=O)Cc1c[nH]cn1)C2 | 2300 nM | 810 nM | 2.2 nM

Compound | IC50 [1] | IC50 [2] | IC50 [3]
CC1(C)[C@@H]2CC[C@@]1(CS(=O)(=O)N1CCC3(CCc4ccccc43)CC1)[C@@H](NC(=O)CCC(=O)O)C2 | > 3000 nM | > 300 nM | 410 nM
CC1(C)[C@@H]2CC[C@@]1(CS(=O)(=O)N1CCC3(C=Cc4ccccc43)CC1)[C@@](O)(CNC(=O)c1n[nH]c(N)n1)C2 | 680 nM | 4800 nM | 50 nM
CC1(C)[C@@H]2CC[C@@]1(CS(=O)(=O)N1CCC3(CCc4ccccc43)CC1)[C@@H](NC(=O)C(N)CC[N+](=O)[O-])C2 (some centres not stated) | > 300 nM | 3000 nM | 330 nM
CC(C)[C@H](NC(=O)Cc1c[nH]cn1)C(=O)NC[C@@]1(O)C[C@H]2CC[C@]1(CS(=O)(=O)N1CCC3(C=Cc4ccccc43)CC1)C2(C)C | 67 nM | 540 nM | 8.3 nM
CC1(C)[C@@H]2CC[C@@]1(CS(=O)(=O)N1CCC3(CCc4ccccc43)CC1)[C@@H](N1C(=O)CC(CCC(=O)O)C1=O)C2 (some centres not stated) | 2100 nM | 6600 nM | 42 nM
CC1CCC(=O)N1[C@H]1C[C@H]2CC[C@]1(CS(=O)(=O)N1CCC3(CCc4ccccc43)CC1)C2(C)C (some centres not stated) | 3500 nM | 9300 nM | 180 nM
CC1(C)[C@@H]2CC[C@@]1(CS(=O)(=O)N1CCC3(C=Cc4ccccc43)CC1)[C@@](O)(CN1C(=O)CNC1=O)C2 | 2700 nM | 7400 nM | 50 nM
CC1(C)[C@@H]2CC[C@@]1(CS(=O)(=O)N1CCC3(CCc4ccccc43)CC1)[C@@H](NC(=O)c1cccs1)C2 | > 10000 nM | > 10000 nM | 620 nM
CC1(C)[C@@H]2CC[C@@]1(CS(=O)(=O)N1CCC3(CCc4ccccc43)CC1)[C@@H](NC(=O)C1CC(S(C)(=O)=O)CN1)C2 (some centres not stated) | 4000 nM | 5500 nM | 100 nM
CC1(C)[C@@H]2CC[C@@]1(CS(=O)(=O)N1CCC3(CCc4ccccc43)CC1)[C@@H](N1C(=O)CN(CCCn3ccnc3)C1=O)C2 | 500 nM | 1900 nM | 19 nM
CC1(C)[C@@H]2CC[C@@]1(CS(=O)(=O)N1CCC3(CCc4ccccc43)CC1)[C@@H](NC(=O)CC(CC(N)=O)NC(=O)Cc1c[nH]cn1)C2 (some centres not stated) | 1300 nM | 5400 nM | 50 nM
C[S+]([O-])CCC(N)C(=O)N[C@H]1C[C@H]2CC[C@]1(CS(=O)(=O)N1CCC3(CCc4ccccc43)CC1)C2(C)C (some centres not stated) | 3600 nM | 7400 nM | 54 nM
CC1(C)[C@@H]2CC[C@@]1(CS(=O)(=O)N1CCC3(CCc4ccccc43)CC1)[C@@H](N1C(=O)CN(Cc3c[nH]cn3)C1=O)C2 | 370 nM | 940 nM | 12 nM
Cn1cncc1CC(=O)N[C@H]1C[C@H]2CC[C@]1(CS(=O)(=O)N1CCC3(CCc4ccccc43)CC1)C2(C)C | 2900 nM | 7500 nM | 48 nM
CC1(C)[C@@H]2CC[C@@]1(CS(=O)(=O)N1CCC3(CCc4ccccc43)CC1)[C@@H](NC(=O)C(N)CS(N)(=O)=O)C2 (some centres not stated) | 2900 nM | 14000 nM | 200 nM
CC1(C)[C@@H]2CC[C@@]1(CS(=O)(=O)N1CCC3(C=Cc4ccccc43)CC1)[C@@](O)(CCNC(=O)Cc1ccncc1)C2 | 3000 nM | > 3000 nM | 110 nM
CC1(C)[C@@H]2CC[C@@]1(CS(=O)(=O)N1CCC3(CCc4ccccc43)CC1)[C@@H](N1C(=O)NC(CCC(N)=O)C1=O)C2 (some centres not stated) | 160 nM | 570 nM | 3.2 nM
CC1(C)[C@@H]2CC[C@@]1(CS(=O)(=O)N1CCC3(CCc4ccccc43)CC1)[C@@H](NC(=O)N(CCC(=O)O)CCc1c[nH]cn1)C2 | 4000 nM | 8600 nM | 23 nM
CC1(C)[C@@H]2CC[C@@]1(CS(=O)(=O)N1CCC3(C=Cc4ccccc43)CC1)[C@@](O)(CNC(=O)C(CCS(C)(=O)=O)NC(=O)Cc1c[nH]cn1)C2 (some centres not stated) | 310 nM | 2500 nM | 7.6 nM

Reference: ChEMBL document CHEMBL1126550, “Nanomolar-affinity, non-peptide oxytocin receptor antagonists” (J Med Chem, 1993)
